Most compounds without a hit are left out; they make up all but 2.4% or so of the library.
CSN inh = blocks human CSN-mediated cullin deneddylation | Q92905 | Purified CSN, SCF-Nedd8-OG deneddylation, fluorescence polarization | inhibition, % at 12.5 µM | 360,000 tested, 0.38% active;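 active = pattern-corrected inhibition above about 35%, with an unprinted fluorescence ratio check between 0.5 and 1.5, limit read from the data, passing the limit was not always enough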;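 note: 0% = enzyme with substrate and 100% = substrate without enzyme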
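Schedule: reaction 90 min, room temperature / Assay system: HEK293T-derived human Csn5 enzyme / Input: Csn5 at 0.24 nM final / Measure: inhibition of Csn5 cleavage, % / Control set: substrate-only high control, full reaction low control / Technique: fluorescence polarization of the substrate / Buffer or medium: Tris/NaCl/DTT buffer, pH 7.5 / Reagent: SCFSkp2-Nedd8OG substrate at 10 nM final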
Neddylation inh = cullin neddylation inhibition; P61081+Q13564; TR-FRET cullin neddylation, biochemical; inhibition, % at 25 µM; 360,000 tested, 0.58% active; in the data active = inhibition above about 36%
HNF4A DNA FP = change in binding of human HNF4 alpha to DNA; P41235; HNF4a-FITC DNA binding, fluorescence polarization, 1 h; AID 1224865; activity change, % at 10 µM; 360,000 tested, 0.3% active; in the data active = activity change above about 30%, passing the limit was not always enough
Target sequence (P41235 whole entry, looked up): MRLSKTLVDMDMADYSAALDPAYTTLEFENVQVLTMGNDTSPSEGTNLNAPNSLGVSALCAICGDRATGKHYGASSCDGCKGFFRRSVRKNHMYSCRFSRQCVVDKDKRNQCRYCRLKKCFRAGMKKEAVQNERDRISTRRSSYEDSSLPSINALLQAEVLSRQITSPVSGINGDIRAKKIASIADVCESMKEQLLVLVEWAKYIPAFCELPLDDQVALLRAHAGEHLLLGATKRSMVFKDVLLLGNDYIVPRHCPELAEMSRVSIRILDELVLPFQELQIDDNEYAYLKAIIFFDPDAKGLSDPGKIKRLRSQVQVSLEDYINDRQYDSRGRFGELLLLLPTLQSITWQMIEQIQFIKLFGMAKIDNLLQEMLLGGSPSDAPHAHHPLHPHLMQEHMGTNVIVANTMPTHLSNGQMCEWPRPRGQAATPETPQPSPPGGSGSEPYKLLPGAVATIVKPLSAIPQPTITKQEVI
Rpn11 inh = blocks the human proteasome subunit Rpn11; O00487; human 26S proteasome, Ub4-pepOG fluorescence polarization; 20S core pre-blocked with epoxomicin; inhibition, % at 20 µM; 360,000 tested, 0.59% active;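 active = inhibition at 20 µM, scaled to each plate's controls, above about 33%, limit read from the data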
Rin1-Abl PPI inh = blocks binding of human Rin1 to Abl | P00519+Q13671 | inhibition, % at 7.35 µM | 360,000 tested, 0.4% active | TR-FRET Rin1/Abl binding, biochemical | AID 588664; in the data active = inhibition above about 5%, passing the limit was not always enough
TPT1 inhibitor = blocks Candida albicans tRNA 2'-phosphotransferase; recombinant caTPT1, FP RNA substrate dephosphorylation; 300,000 tested, 0.81% active; inhibition, % at 5 µM;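 active = inhibition above the mean of all tested compounds plus 3 SD, set per screening campaign, cut at about 24% in these data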;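 note: plate controls were DMSO alone for no effect and ferristatin control at 100 nM for full effect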
Starred values were filed as active, the others as inactive; · = not tested or not shown.

SMILES | CSN inh | Neddylation inh | HNF4A DNA FP | Rpn11 inh | Rin1-Abl PPI inh | TPT1 inhibitor
N#C/C(=C\c1cn(Cc2ccc(C#N)cc2)c2ccccc12)C(=O)NCc1cccs1 | -5.7 | 43.3* | -1.5 | 2.1 | -1.9 | -4.4
COc1ccc(NC(=O)c2cc([N+](=O)[O-])ccc2N2CCCCC2)cc1 | 2.2 | -37.5 | 30.7* | -0.4 | 1.8 | -1.9
COc1ccc(C(=O)Nc2ccc3c(c2)nc(CCNC(=O)c2ccco2)n3C)cc1 | 4.4 | -0.7 | 2.0 | 3.2 | 4.2 | -0.8
Cc1ccc(NCCN(C)C)c2c(=O)c3cc(O)ccc3sc12 | 12.8 | -76.2 | 52.2* | 36.7 | -18.6 | ·
COCCNC(=O)c1cc2cc3ccc(OC)cc3nc2o1 | -2.8 | · | 4.9 | -1.9 | -3.8 | -4.5
O=S(=O)(c1cnc[nH]1)N1CCc2ccccc21 | 73.1* | -14.4 | 102.9 | · | 0.1 | 4.2
CC1CCCN(Cc2nc(Cc3ccccc3Cl)no2)C1 (configuration not stated) | -5.1 | -1.3 | 1.3 | -4.7 | -4.1 | -2.1
COc1ccc2cc1Oc1ccc(cc1)C[C@H]1c3c(cc(OC)c4c3Oc3c(ccc5c3[C@H](C2)N(C)CC5)O4)CCN1C | -0.1 | -11.3 | 76.4* | 1.1 | 2.6 | ·
Clc1cccc(-c2nc3ccc(Br)cn3c2Cc2ccsc2)c1 | 0.6 | -44.2 | 34.7* | 1.9 | 1.6 | ·
COc1ccc(OC)c(/C=C/C(=O)OCC(=O)NC2CCCCCCC2)c1 | 0.9 | 59.3* | -2.0 | 3.5 | 3.4 | ·
CC1=C(C(=O)N2CCCCCC2)CC(CC(=O)NC2CCCCC2)C(=O)N1Cc1ccccc1 (configuration not stated) | 116.7* | -10.1 | -3.9 | 12.3 | 0.8 | ·
COc1ccc(C(CC(=O)N2CCCC2)c2c(OC)cc(OC)c3c(-c4ccccc4)cc(=O)oc23)cc1 (configuration not stated) | 36.3* | 29.3 | -11.3 | 22.0 | -2.4 | 1.7
Cc1ccccc1NC1=NC(=S)N(CC(N)=O)C12CCOC(C)(C)C2 (configuration not stated) | 4.2 | 6.6 | -0.1 | -1.6 | 0.8 | 2.0
COc1ccc(C(=O)N2CCOCC2)cc1Br | 7.7 | -3.1 | 2.5 | 3.1 | 1.6 | -2.3
COc1ccc(C2=NOC(Cn3nc(-c4ccccc4)cc3C(=O)NCc3ccc(C)cc3)C2)cc1 (configuration not stated) | 35.2* | 1.0 | 7.8 | 2.5 | 1.9 | ·
CC(C(=O)O)N1C(=O)CSC1=S (configuration not stated) | 3.9 | 5.0 | 88.4* | 11.8 | 0.5 | -3.5
O=C(NCc1ccco1)Nc1ccc2nsnc2c1 | 0.3 | 50.1* | 0.3 | 11.0 | -1.6 | -3.1
Nc1nc(-c2ccccc2)nc2nonc12 | 1.9 | 11.2 | -3.3 | -1.3 | 0.1 | ·
CSC1=NSC2=NC(=O)/C(=C\c3cccs3)C(=N)N12 | 2.2 | -23.4 | -1.8 | -5.6 | -2.9 | 1.8
COc1ccc(CCNC(=O)c2ccc(Cl)cc2)cc1OC | 0.3 | -2.7 | 2.4 | 0.6 | -1.8 | -0.6
Nc1nc2ccccc2n1C(=O)c1ccccc1 | 3.7 | 41.3* | -1.9 | -7.7 | 0.7 | -4.8
O=C(Nc1cccc(-c2nc3cccnc3s2)c1)C1c2ccccc2Oc2ccccc21 | 76.2* | -3.9 | 47.3* | 34.5 | -4.4 | ·

Source: PubChem BioAssay
